Reference: ChEMBL document CHEMBL3124905, “Isothiocoumarin-3-carboxylic acid derivatives: synthesis, anticancer and antitrypanosomal activity evaluation” (Eur J Med Chem, 2014)

Experiments:
[1] = Acute toxicity in ip dosed white mouse; type: organism-based; conditions: in vivo
Outline: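 White male mice, 23-25 g, dosed intraperitoneally with compound dissolved in 0.9% NaCl saline plus 1-2 drops Polysorbate 80 (Tween-80). Solutions prepared immediately before use. Doses ranged 100-1000 mg/kg, testing 4 or 5 doses with 6 animals per dose. LD50 derived by the Litchfield-Wilcoxon method.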

[2] = test system: Trypanosoma brucei brucei; assay: Antitrypanosomal activity against bloodstream form of Trypanosoma brucei brucei strain 90-13 assessed as inhibition of parasite growth at 10 ug/ml after 72 hrs by resazurin reduction test; type: functional; conditions: strain 90-13, 72 h
Outline: (§1)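 Trypanosoma brucei brucei 90-13 bloodstream forms, grown in HMI9 with 10% FCS at 37 °C under 5% CO2. Log-phase parasites were seeded at 10^5 cells/mL with or without inhibitor, with stocks prepared in DMSO. After 72 h, resazurin was added and fluorescence was read at 530/590 nm after a further 4 h. Percent growth inhibition was calculated versus drug-free parasites, with DMSO as control.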

[3] = test system: Trypanosoma brucei brucei; assay: Antitrypanosomal activity against bloodstream form of Trypanosoma brucei brucei strain 90-13 assessed as inhibition of parasite growth at 1 ug/ml after 72 hrs by resazurin reduction test; type: functional; conditions: strain 90-13, 72 h; outline: as §1
SR = assay: Growth inhibition of human SR cells after 48 hrs by SRB assay; type: functional
Outline: (§2)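 NCI ~60-cell-line five-dose screen. Cells were preincubated 24-48 h, then given compound at 10-fold dilutions from 10^-4 to 10^-8 M with 48 h continuous exposure. SRB protein stain was read by absorbance at time zero, in untreated control and with drug. GI50 was derived from [(Ti-Tz)/(C-Tz)]x100=50, TGI from Ti=Tz, and LC50 from [(Ti-Tz)/Tz]x100=-50.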

NCI-H460 [4] = assay: Anticancer activity against human NCI-H460 cells assessed as cell growth at 100 uM after 48 hrs by SRB assay; type: functional; conditions: NCI-H460, 48 h, read-out: Activity
Outline: (§3)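 NCI one-dose primary screen on a three-line panel (breast MCF7, lung NCI-H460, CNS SF-268). Cells were inoculated and preincubated 24–48 h, then exposed to a single concentration of 10−4 M for 48 h. The endpoint was sulforhodamine B protein staining, and results are expressed as percent growth relative to untreated control cells. Negative values denote cytotoxicity.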

[5] = Growth inhibition of human SF539 cells after 48 hrs by SRB assay; type: functional; conditions: SF-539, 48 h
Outline: (§4)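 NCI five-dose assay against the ~60-cell-line panel (nine cancer types). Tenfold dilutions from 10−4 to 10−8 M were used with continuous 48-h exposure and SRB absorbance readout. Percent growth was computed from time-zero, control and treated absorbances. GI50 is the concentration giving 50% lower net protein increase than controls. Values not reached are reported as beyond the tested range.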

MCF7 = assay: Anticancer activity against human MCF7 cells assessed as cell growth at 100 uM after 48 hrs by SRB assay; type: functional; conditions: MCF7, 48 h, read-out: Activity; outline: as §3
SF-268 = assay: Anticancer activity against human SF268 cells assessed as cell growth at 100 uM after 48 hrs by SRB assay; type: functional; conditions: SF-268, 48 h, read-out: Activity; outline: as §3
MDA-MB-231 = assay: Growth inhibition of human MDA-MB-231/ATCC cells after 48 hrs by SRB assay; type: functional; conditions: MDA-MB-231, 48 h; outline: as §4
PC-3 = assay: Growth inhibition of human PC3 cells after 48 hrs by SRB assay; type: functional; conditions: PC-3, 48 h; outline: as §4
HOP-62 = assay: Growth inhibition of human HOP62 cells after 48 hrs by SRB assay; type: functional; conditions: HOP-62, 48 h; outline: as §4
[6] = Growth inhibition of human HOP92 cells after 48 hrs by SRB assay; type: functional; conditions: HOP-92, 48 h; outline: as §4
CCRF-CEM = assay: Growth inhibition of human CCRF-CEM cells after 48 hrs by SRB assay; type: functional; outline: as §4
HCT-116 = assay: Growth inhibition of human HCT116 cells after 48 hrs by SRB assay; type: functional; conditions: HCT-116, 48 h; outline: as §4
BT-549 = assay: Growth inhibition of human BT549 cells after 48 hrs by SRB assay; type: functional; conditions: BT-549, 48 h; outline: as §4
[7] = Growth inhibition of human 786-O cells after 48 hrs by SRB assay; type: functional; conditions: 786-0, 48 h; outline: as §4
M14 = assay: Growth inhibition of human M14 cells after 48 hrs by SRB assay; type: functional; conditions: M14, 48 h; outline: as §4
NCI-H23 = assay: Growth inhibition of human NCI-H23 cells after 48 hrs by SRB assay; type: functional; conditions: NCI-H23, 48 h; outline: as §4
KM12 = assay: Growth inhibition of human KM12 cells after 48 hrs by SRB assay; type: functional; conditions: KM12, 48 h; outline: as §4
NCI-H460 [8] = assay: Growth inhibition of human NCI-H460 cells after 48 hrs by SRB assay; type: functional; conditions: NCI-H460, 48 h; outline: as §4
U-251 = assay: Growth inhibition of human U251 cells after 48 hrs by SRB assay; type: functional; conditions: U-251, 48 h; outline: as §2
NCI/ADR-RES = assay: Growth inhibition of human NCI/ADR-RES cells after 48 hrs by SRB assay; type: functional; outline: as §4
LOX IMVI = assay: Growth inhibition of human LOXIMVI cells after 48 hrs by SRB assay; type: functional; outline: as §4
[9] = Growth inhibition of human […] cells after 48 hrs by SRB assay; type: functional; outline: as §4
MOLT-4 = assay: Growth inhibition of human MOLT4 cells after 48 hrs by SRB assay; type: functional; conditions: MOLT-4, 48 h; outline: as §4

O=C(Nc1cccc2ccccc12)c1cc2ccccc2c(=O)s1
LD50 [1]: 410 mg/kg
inhibition at 10 µg/mL [2]: > 50%
inhibition at 1 µg/mL [3]: 60.8%

Cc1cc(NC(=O)c2cc3ccccc3c(=O)s2)no1
GI50 (SR): 339 nM
TGI (SR; read-out: pTGI (converted)): > 100 µM
growth at 100 µM (NCI-H460 [4]): 31%
GI50 [5]: 30.2 µM
TGI ([5]; read-out: pTGI (converted)): > 100 µM
growth at 100 µM (MCF7): 85%
growth at 100 µM (SF-268): 86%

COc1ccc2cc(C(=O)Nc3cccc(C(F)(F)F)c3)sc(=O)c2c1OC
GI50 (MDA-MB-231): 2090 nM
TGI (MDA-MB-231; read-out: pTGI (converted)): 5.37 µM
GI50 (PC-3): 4.68 µM
TGI (PC-3; read-out: pTGI (converted)): 19.5 µM
GI50 (HOP-62): 5.37 µM
TGI (HOP-62; read-out: pTGI (converted)): 16.2 µM
GI50 [6]: 3.02 µM
TGI ([6]; read-out: pTGI (converted)): 10 µM
LD50 [1]: 750 mg/kg
growth at 100 µM (NCI-H460 [4]): 4%
GI50 (CCRF-CEM): 12 µM
TGI (CCRF-CEM; read-out: pTGI (converted)): 91.2 µM
GI50 (HCT-116): 3.39 µM
TGI (HCT-116; read-out: pTGI (converted)): 14.5 µM
inhibition at 10 µg/mL [2]: 5.46%
GI50 (BT-549): 2450 nM
TGI (BT-549; read-out: pTGI (converted)): 7.08 µM
growth at 100 µM (MCF7): 45%
GI50 [7]: 3.39 µM
TGI ([7]; read-out: pTGI (converted)): 12.3 µM
GI50 (M14): 7.76 µM
TGI (M14; read-out: pTGI (converted)): 20 µM
GI50 (NCI-H23): 6.46 µM
TGI (NCI-H23; read-out: pTGI (converted)): 18.6 µM
inhibition at 1 µg/mL [3]: -9.98%
growth at 100 µM (SF-268): 49%
GI50 (KM12): 9.55 µM
TGI (KM12; read-out: pTGI): > 100 µM
GI50 (NCI-H460 [8]): 5.37 µM
TGI (NCI-H460 [8]; read-out: pTGI): > 100 µM
GI50 (U-251): 3.16 µM
TGI (U-251; read-out: pTGI (converted)): 11 µM
GI50 (NCI/ADR-RES): 8.43 µM
TGI (NCI/ADR-RES; read-out: pTGI (converted)): 21.9 µM
GI50 (LOX IMVI): 6.92 µM
TGI (LOX IMVI; read-out: pTGI (converted)): 21.9 µM
GI50 [9]: 2040 nM
TGI ([9]; read-out: pTGI (converted)): 5.75 µM
GI50 (MOLT-4): 5.62 µM
TGI (MOLT-4; read-out: pTGI (converted)): 25.7 µM
